The assay relates to ldlA[mSR-BI] cells, [3H]cholesterol efflux to HDL. Kind of assay: inhibitors of SR-BI-mediated cholesterol efflux to HDL, dose response, mechanism study for SR-BI HDL uptake inhibitor project, ldlA[mSR-BI] cells, [3H]cholesterol, powder samples, set 2 (AID 624017). The essentials:
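System: [3H]cholesterol-loaded ldlA[mSR-BI] cells. Buffer or medium: assay medium with 0.5% FAF-BSA, 25 mM HEPES pH 7.4. Dosing: compound in 0.5% DMSO final. Timing: 2-day label, 24 h equilibration, 1 h compound pretreatment, 2 h efflux. Signal: liquid scintillation counting of [3H] in medium and Triton lysate.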

The term IC50 denotes the concentration that gives 50% inhibition. Take `CC(C)NC(=O)Nc1ccc2c(c1)C(=O)N([C@H](C)CO)C[C@@H](C)[C@H](CN(C)S(=O)(=O)c1ccc(Cl)cc1)O2`: the IC50 is 250 nM.
